Test results from ChEMBL document CHEMBL4028870, “Controlling Plasma Stability of Hydroxamic Acids: A MedChem Toolbox” (J Med Chem, 2017).

What was measured:
Assay type in all cases: ADME, cell-free
Plasma [1] = test: Half life in rat plasma at 10 uM up to 360 mins in presence of 3-cyclohexylpropanehydroxamic acid by LC-MS/MS analysis; conditions: 6 h
Plasma [2] = test: Half life in rat plasma at 10 uM up to 360 mins in presence of 4-cyclohexylbutanehydroxamic acid by LC-MS/MS analysis; conditions: 6 h
[3] = Half life in rat plasma at 10 uM up to 360 mins in presence of N-hydroxy-N'-phenylsuccinamide by LC-MS/MS analysis; conditions: with N-hydroxy-N'-phenylsuccinamide (concentration not stated)
Plasma [4] = test: Stability in rat plasma at 10 uM up to 360 mins in presence of EDTA by LC-MS/MS analysis; conditions: 6 h
Method in brief: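 Rat plasma incubated in duplicate at 37 °C with 10 µM test compound (1% methanol), plus either 1 mM DTNB (11) or 0.5 mM EDTA (12). Duplicate controls used methanol in place of the inhibitor. Samples taken from 0 to 360 min and quenched with 9 volumes of cold methanol containing internal standard. Remaining compound measured by LC-MS/MS relative to T0.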

With `O=C(CCCc1ccccc1)NO` [PHENYLBUTYRYLHYDROXAMIC ACID] as the compound, how does the t1/2 (Plasma [1]) read?
Its t1/2 is 22.6 h.

And the t1/2 (Plasma [2])?
The t1/2 was 30.9 h.

What about the half-life at 10 µM [3] of the same compound?
Its half-life at 10 µM is 20 h.

And the Stability (Plasma [4])?
The Stability was “Unstable”.
